Reference: ChEMBL document CHEMBL1139620, “Synthesis of a small library of diketopiperazines as potential inhibitors of calpain” (Bioorg Med Chem Lett, 2005)
Blank lines part the entries; values can stand above or below the compound they belong to. Where a SMILES comes first, the peptide text is derived from it. [ ]: non-standard residue; d: D form. The star is where a group is joined. ξ: configuration not given here. ξF = NC(Cc1ccccc1)C(=O)O; Cbz = O=C(OCc1ccccc1)*

Columns and labels:
[1] = biological target: T1, Calpain-1 catalytic subunit (Homo sapiens) (UniProt P07384); assay: Percent inhibition of human calpain 1 at 190 uM; Inhibition within […]
T1 sequence (whole entry): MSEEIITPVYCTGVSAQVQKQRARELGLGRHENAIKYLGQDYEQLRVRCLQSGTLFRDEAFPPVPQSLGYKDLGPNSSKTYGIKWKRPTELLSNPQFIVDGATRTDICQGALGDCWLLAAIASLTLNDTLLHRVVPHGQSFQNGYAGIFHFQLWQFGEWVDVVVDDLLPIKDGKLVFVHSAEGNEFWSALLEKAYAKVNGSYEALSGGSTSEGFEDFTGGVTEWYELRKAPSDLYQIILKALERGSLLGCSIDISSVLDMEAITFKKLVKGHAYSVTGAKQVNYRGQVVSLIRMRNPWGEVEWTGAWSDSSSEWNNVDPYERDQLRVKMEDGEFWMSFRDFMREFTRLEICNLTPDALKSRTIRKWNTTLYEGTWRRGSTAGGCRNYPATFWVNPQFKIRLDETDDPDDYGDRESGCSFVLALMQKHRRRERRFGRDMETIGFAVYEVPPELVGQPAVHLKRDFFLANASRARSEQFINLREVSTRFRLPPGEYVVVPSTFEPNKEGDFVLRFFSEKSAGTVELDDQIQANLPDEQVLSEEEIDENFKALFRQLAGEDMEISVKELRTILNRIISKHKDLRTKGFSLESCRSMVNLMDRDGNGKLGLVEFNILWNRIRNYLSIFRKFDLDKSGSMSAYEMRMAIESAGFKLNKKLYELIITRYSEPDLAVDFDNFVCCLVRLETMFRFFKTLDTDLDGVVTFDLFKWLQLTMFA
Summary of the method: (§1)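 Recombinant human calpain I expressed in baculovirus, continuous fluorescence assay with Suc-Leu-Tyr-AMC (8 mM stock) in Tris 50 mM pH 7.3, EDTA 0.5 mM, βME 10 mM. Started with CaCl2 (40 mM stock). Ex 380/em 460 nm, linear for at least 2 min. Percent inhibition is the drop in initial rate against DMSO-only controls at the highest concentration tested. Values are within 10%.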

[2] = biological target: T1, Calpain-1 catalytic subunit (Homo sapiens); assay: Percent inhibition of human calpain 1 at 300 uM; Inhibition within […]; summary of the method: as §1
[3] = Concentration required for inhibition of calpain
Summary of the method: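 Calpain I (recombinant human, baculovirus-expressed) was hydrolysing Suc-Leu-Tyr-AMC in Tris 50 mM pH 7.3 with EDTA 0.5 mM and βME 10 mM, activated by CaCl2 (40 mM stock). Fluorescence was followed continuously at ex 380/em 460 nm. The value is the concentration giving a 50% decrease in initial hydrolysis rate relative to DMSO controls.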

[4] = biological target: T1, Calpain-1 catalytic subunit (Homo sapiens); assay: Percent inhibition of human calpain 1 at 160 uM; Inhibition within […]; summary of the method: as §1
[5] = biological target: T1, Calpain-1 catalytic subunit (Homo sapiens); assay: Percent inhibition of human calpain 1 at 210 uM; Inhibition within […]; summary of the method: as §1
[6] = biological target: T1, Calpain-1 catalytic subunit (Homo sapiens); assay: Percent inhibition of human calpain 1 at 180 uM; Inhibition within […]; summary of the method: as §1
[7] = biological target: T1, Calpain-1 catalytic subunit (Homo sapiens); assay: Percent inhibition of human calpain 1 at 90 uM; Inhibition within […]; summary of the method: as §1
[8] = biological target: T1, Calpain-1 catalytic subunit (Homo sapiens); assay: Percent inhibition of human calpain 1 at 100 uM; Inhibition within […]; summary of the method: as §1
[9] = biological target: T1, Calpain-1 catalytic subunit (Homo sapiens); assay: Percent inhibition of human calpain 1 at 360 uM; Inhibition within […]; summary of the method: as §1
[10] = biological target: T1, Calpain-1 catalytic subunit (Homo sapiens); assay: Percent inhibition of human calpain 1 at 920 uM; Inhibition within […]; summary of the method: as §1
[11] = biological target: T1, Calpain-1 catalytic subunit (Homo sapiens); assay: Percent inhibition of human calpain 1 at highest 200 uM; Inhibition within […]; summary of the method: as §1
[12] = biological target: T1, Calpain-1 catalytic subunit (Homo sapiens); assay: Percent inhibition of human calpain 1 at 610 uM; Inhibition within […]; summary of the method: as §1
[13] = biological target: T1, Calpain-1 catalytic subunit (Homo sapiens); assay: Percent inhibition of human calpain 1 at 500 uM; Inhibition within […]; summary of the method: as §1
[14] = biological target: T1, Calpain-1 catalytic subunit (Homo sapiens); assay: Percent inhibition of recombinant human calpain 1 at highest concentration of 150 uM; Inhibition values are within […]; summary of the method: as §1
[15] = biological target: T1, Calpain-1 catalytic subunit (Homo sapiens); assay: Percent inhibition of human calpain 1 at 580 uM; Inhibition within […]; summary of the method: as §1
[16] = biological target: T1, Calpain-1 catalytic subunit (Homo sapiens); assay: Percent inhibition of human calpain 1 at 550 uM; Inhibition within […]; summary of the method: as §1
[17] = biological target: T1, Calpain-1 catalytic subunit (Homo sapiens); assay: Percent inhibition of human calpain 1 at 280 uM; Inhibition within […]; summary of the method: as §1
[18] = biological target: T1, Calpain-1 catalytic subunit (Homo sapiens); assay: Percent inhibition of human calpain 1 at 650 uM; Inhibition within […]; summary of the method: as §1
[19] = Binding affinity for rat erythrocyte calpain
[20] = biological target: T1, Calpain-1 catalytic subunit (Homo sapiens); assay: Percent inhibition of human calpain 1 at 680 uM; Inhibition within […]; summary of the method: as §1
[21] = biological target: T1, Calpain-1 catalytic subunit (Homo sapiens); assay: Percent inhibition of human calpain 1 at 110 uM; Inhibition within […]; summary of the method: as §1
[22] = biological target: T1, Calpain-1 catalytic subunit (Homo sapiens); assay: Percent inhibition of human calpain 1 at 130 uM; Inhibition within […]; summary of the method: as §1
[23] = biological target: T1, Calpain-1 catalytic subunit (Homo sapiens); assay: Percent inhibition of human calpain 1 at 170 uM; Inhibition within […]; summary of the method: as §1
[24] = biological target: T1, Calpain-1 catalytic subunit (Homo sapiens); assay: Percent inhibition of human calpain 1 at 120 uM; Inhibition within […]; summary of the method: as §1
[25] = biological target: T1, Calpain-1 catalytic subunit (Homo sapiens); assay: Percent inhibition of human calpain 1 at 350 uM; Inhibition within […]; summary of the method: as §1
[26] = biological target: T1, Calpain-1 catalytic subunit (Homo sapiens); assay: Percent inhibition of human calpain 1 at 97 uM; Inhibition within […]; summary of the method: as §1

inhibition [1]: 30%
SMILES: C[C@H](O)[C@@H]1NC(=O)[C@H](Cc2ccccc2)NC1=O

inhibition [2]: 0%
SMILES: O=C1N[C@@H](Cc2ccccc2)C(=O)N[C@H]1COCc1ccccc1

IC50 [3]: 400 nM
SMILES: O=C(O)/C(S)=C/c1ccc(I)cc1

inhibition [4]: 13%
SMILES: COC(=O)C[C@@H]1NC(=O)[C@H](Cc2ccccc2)NC1=O

inhibition [5]: 0%
SMILES: COC(=O)C[C@H]1NC(=O)[C@H](Cc2ccc(O)cc2)NC1=O

inhibition [6]: 0%
SMILES: O=C1N[C@@H](Cc2c[nH]c3ccccc23)C(=O)N[C@H]1Cc1c[nH]c2ccccc12

inhibition [1]: 0%
SMILES: CC(C)C[C@@H]1NC(=O)[C@H](Cc2ccc(O)cc2)NC1=O

inhibition [7]: 25%
SMILES: COC(=O)C[C@@H]1NC(=O)[C@H](Cc2ccc(O)cc2)NC1=O

inhibition [8]: 0%
SMILES: O=C1N[C@@H](Cc2c[nH]c3ccccc23)C(=O)N[C@H]1Cc1ccccc1

inhibition [9]: 0%
SMILES: CN1C(=O)[C@H](Cc2ccc(O)cc2)N(C)C(=O)[C@@H]1Cc1ccccc1

inhibition [6]: 0%
SMILES: O=C1N[C@@H](Cc2ccc(O)cc2)C(=O)N[C@H]1Cc1ccccc1

inhibition [10]: 0%
SMILES: CC(C)C[C@@H]1NC(=O)[C@H](Cc2c[nH]c3ccccc23)NC1=O

inhibition [2]: 0%
SMILES: CN1C(=O)[C@H](Cc2ccccc2)N(C)C(=O)[C@@H]1Cc1ccccc1

inhibition [11]: 0%
SMILES: O=C1N[C@@H](Cc2c[nH]c3ccccc23)C(=O)N[C@H]1COCc1ccccc1

inhibition [12]: 25%
SMILES: COC(=O)C[C@H]1NC(=O)[C@H](Cc2ccccc2)NC1=O

inhibition [13]: 0%
SMILES: O=C1N[C@@H](Cc2ccc(O)cc2)C(=O)N[C@H]1Cc1ccc(O)cc1

inhibition [14]: 0%
SMILES: COC(=O)C[C@@H]1NC(=O)[C@H](COCc2ccccc2)NC1=O

inhibition [15]: 0%
SMILES: C[C@H](O)[C@@H]1NC(=O)[C@H](Cc2ccc(O)cc2)NC1=O

inhibition [16]: 0%
IC50 [3]: 1300 nM
SMILES: CC(C)c1ncc(Cc2ccccc2)nc1O

inhibition [17]: 0%
SMILES: O=C1N[C@@H](Cc2ccccc2)C(=O)N[C@H]1Cc1ccccc1

inhibition [11]: 0%
SMILES: CC(C)[C@@H]1NC(=O)[C@H](Cc2ccc(OCc3ccccc3)cc2)NC1=O

inhibition [18]: 50%
SMILES: O=C1N[C@@H](Cc2ccc(OCc3ccccc3)cc2)C(=O)N[C@H]1Cc1ccccc1

Ki [19]: 10 nM
SMILES: CC(C)[C@H](NC(=O)OCc1ccccc1)C(=O)NC(C=O)Cc1ccccc1 (stereo partly drawn) (Cbz-Val-[ξF]-aldehyde)

inhibition [20]: 0%
IC50 [3]: 800 nM
SMILES: CN1C(=O)[C@H](Cc2ccc(O)cc2)N(C)C(=O)[C@@H]1Cc1ccc(O)cc1

inhibition [21]: 0%
SMILES: CC(C)C[C@@H]1NC(=O)[C@H](COCc2ccccc2)NC1=O

inhibition [22]: 0%
SMILES: CC(C)C[C@@H]1NC(=O)[C@H](Cc2ccccc2)NC1=O

inhibition [23]: 0%
SMILES: Cc1ccc(S(=O)(=O)/N=C(/N)NCCC[C@@H]2NC(=O)[C@H](Cc3ccc(O)cc3)NC2=O)cc1

inhibition [24]: 0%
SMILES: COC(=O)C[C@@H]1NC(=O)[C@H](Cc2ccc(OCc3ccccc3)cc2)NC1=O

inhibition [24]: 0%
SMILES: O=C1N[C@@H](Cc2ccc(O)cc2)C(=O)N[C@H]1COCc1ccccc1

inhibition [14]: 0%
SMILES: O=C1N[C@@H](Cc2c[nH]c3ccccc23)C(=O)N[C@H]1Cc1ccc(O)cc1

IC50 [3]: 7100 nM
SMILES: COc1c([C@@H](O)CC(C)C)ccc2c1C(=O)OCc1cc(C)cc(O)c1O2 [PENICILLIDE]

inhibition [25]: 50%
SMILES: CN1C(=O)[C@H](Cc2ccc(OCc3ccccc3)cc2)N(C)C(=O)[C@@H]1Cc1ccc(OCc2ccccc2)cc1

inhibition [25]: 0%
SMILES: Cc1ccc(S(=O)(=O)/N=C(/N)NCCC[C@@H]2NC(=O)[C@H](Cc3ccccc3)NC2=O)cc1

inhibition [26]: 50%
SMILES: O=C1N[C@@H](Cc2ccc(OCc3ccccc3)cc2)C(=O)N[C@H]1Cc1ccc(OCc2ccccc2)cc1
